Assay results from ChEMBL document CHEMBL3868633, “Linker dependent intercalation of bisbenzimidazole-aminosugars in an RNA duplex; selectivity in RNA vs. DNA binding” (Bioorg Med Chem Lett, 2016).
The source made the active and inactive calls. The calls are words filed in the database; no cut-off is given here.

Assays:
[1] = Binding affinity to poly(rA).(rU) RNA duplex (unknown origin) assessed as thermal stability by measuring change in melting temperature at 5 uM by UV-Vis spectrophotometry
Procedure, shortened: (§1)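 UV thermal denaturation of poly(rA)•(rU) duplex at 15 µM/bp, with and without ligand, in 10 mM sodium cacodylate, 0.5 mM EDTA, 100 mM NaCl, pH 7.0. ΔTm is the shift from the melting temperature of free RNA.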

[2] = Binding affinity to poly(rA).(rU) RNA duplex (unknown origin) assessed as decrease in CD band intensity at 263 nanometer measured after 5 mins by circular dichroism titration method
Procedure, shortened: (§2)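 Poly(rA)•(rU) at 40 µM/bp in 10 mM sodium cacodylate, 0.5 mM EDTA, 100 mM NaCl, pH 7.0, 25 °C. Concentrated ligand added serially, with 5 min equilibration before each CD scan. Each measurement averages two scans. Changes in nucleic acid CD intensity are plotted against rbd (RNA base pairs per drug) to derive binding site size.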

[3] = Inhibition of ethidium bromide binding to r(CGCAAAUUUGCG)2 RNA (unknown origin) at 1:1 ratio of ligand:RNA measured after 5 mins by fluorescent intercalator displacement assay relative to control
Procedure, shortened: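 Buffer is 10 mM sodium cacodylate, 0.5 mM EDTA, 100 mM NaCl, pH 7.0, at 23 °C. Read-out is the percent change in fluorescence emission on ligand addition.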

[4] = Binding affinity to poly(rA).(rU) RNA duplex (unknown origin) assessed as red shift at 3 uM by UV-vis absorption method
[5] = Binding affinity to poly(rA).(rU) RNA duplex (unknown origin) assessed as change in CD band intensity at 266 nanometer measured after 5 mins by circular dichroism titration method
Procedure, shortened: (§3)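 Circular dichroism titration of poly(rA)•(rU) at 40 µM/bp in 10 mM sodium cacodylate, 0.5 mM EDTA, 100 mM NaCl, pH 7.0, at 25 °C. Concentrated ligand is added serially, with five minutes of equilibration after each addition. Each spectrum is the average of two scans. Binding site size (rbd, RNA base pairs per drug) is taken from the change in nucleic acid CD intensity.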

[6] = Binding affinity to poly(rA).(rU) RNA duplex (unknown origin) assessed as hypochromicity at 3 uM by UV-vis absorption method
[7] = Binding affinity to poly(rA).(rU) RNA duplex (unknown origin) assessed as appearance of induced CD band at 320 to 380 nanometer measured after 5 mins by circular dichroism titration method; procedure, shortened: as §2
[8] = Binding affinity to poly(rA).(rU) RNA duplex (unknown origin) assessed as thermal stability by measuring change in melting temperature at 5 uM in presence of neomycin by UV-Vis spectrophotometry
[9] = Binding affinity to d(CGCAAATTTGCG)2 DNA (unknown origin) assessed as thermal stability by measuring change in melting temperature by UV-Vis spectrophotometry
[10] = Binding affinity to poly(rA).(rU) RNA duplex (unknown origin) assessed as appearance of negative induced LD signal at 348 nanometer at 100 uM after 5 mins by microvolume couette flow linear dichroism method
Procedure, shortened: (§4)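 Linear dichroism spectra of poly(rA)•(rU) (1 mM/bp) alone and mixed with ligand at rbd 10. Run in 10 mM sodium cacodylate, 0.5 mM EDTA, 100 mM NaCl, pH 7.0, at room temperature.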

[11] = Binding affinity to poly(rA).(rU) RNA duplex (unknown origin) assessed as isosbestic point at 362 nanometer at 3 uM by UV-vis absorption method
[12] = Binding affinity to poly(rA).(rU) RNA duplex (unknown origin) assessed as appearance of negative induced CD at 347 nanometer measured after 5 mins by circular dichroism titration method; procedure, shortened: as §3
[13] = Binding affinity to poly(rA).(rU) RNA duplex (unknown origin) assessed as appearance of unidirectional induced CD at 347 nanometer measured after 5 mins by circular dichroism titration method; procedure, shortened: as §3
[14] = Binding affinity to poly(rA).(rU) RNA duplex (unknown origin) assessed as change in LD signal at 260 nanometer at 100 uM after 5 mins by microvolume couette flow linear dichroism method; procedure, shortened: as §4
[15] = Binding affinity to r(CGCAAAUUUGCG)2 RNA duplex (unknown origin) assessed as thermal stability by measuring change in melting temperature at 5 uM by UV-Vis spectrophotometry
[16] = Inhibition of ethidium bromide binding to r(CGCAAAUUUGCG)2 RNA (unknown origin) after 5 mins by fluorescent intercalator displacement assay
[17] = Binding affinity to poly(rA).(rU) RNA duplex (unknown origin) measured after 5 mins by circular dichroism titration method; procedure, shortened: as §3
[18] = Binding affinity to poly(rA).(rU) RNA duplex (unknown origin) assessed as thermal stability by measuring change in melting temperature at 5 uM in presence of Hoechst 33258 by UV-Vis spectrophotometry; procedure, shortened: as §1

C#CCOCCCCCCOc1ccc(-c2nc3ccc(-c4nc5ccc(N6CCN(C)CC6)cc5[nH]4)cc3[nH]2)cc1
ΔTm [1]: 0.3 °C

CN1CCN(c2ccc3[nH]c(-c4ccc5[nH]c(-c6ccc(O)cc6)nc5c4)nc3c2)CC1
Activity [2]: Active
inhibition [3]: 8.2%
Activity [4]: 1 nm
Activity [5]: Active
Activity [6]: 32.2%
Activity [7]: Active
ΔTm [1]: 0.4 °C
ΔTm [8]: 10.5 °C

CN1CCN(c2ccc3nc(-c4ccc5nc(-c6ccc(OCCCCCCCCCCCCOCc7cn(C[C@H]8O[C@@H](O[C@@H]9[C@@H](O)[C@H](N)C[C@H](N)[C@H]9O[C@H]9O[C@H](CN)[C@@H](O)[C@H](O)[C@H]9N)[C@H](O)[C@@H]8O[C@H]8OC(CN)[C@@H](O)[C@H](O)[C@H]8N)nn7)cc6)[nH]c5c4)[nH]c3c2)CC1 (stereo not given in full)
ΔTm [9]: 18.2 °C
inhibition [3]: 20.7 to 36.2%
Activity [10]: Active

C#CCOCCCCOc1ccc(-c2nc3ccc(-c4nc5ccc(N6CCN(C)CC6)cc5[nH]4)cc3[nH]2)cc1
ΔTm [1]: 0.3 °C

CN1CCN(c2ccc3nc(-c4ccc5nc(-c6ccc(OCCCCCCOCc7cn(C[C@H]8O[C@@H](O[C@@H]9[C@@H](O)[C@H](N)C[C@H](N)[C@H]9O[C@H]9O[C@H](CN)[C@@H](O)[C@H](O)[C@H]9N)[C@H](O)[C@@H]8O[C@H]8OC(CN)[C@@H](O)[C@H](O)[C@H]8N)nn7)cc6)[nH]c5c4)[nH]c3c2)CC1 (stereo not given in full)
ΔTm [9]: 22.2 °C
inhibition [3]: 20.7 to 36.2%
Activity [4]: 10 nm
Activity [5]: Active
Activity [10]: Active
Activity [11]: Active
Activity [6]: 34.1%
ΔTm [1]: 15.8 to 19 °C
Activity [12]: Active
Activity [13]: Active

C#CCOCCCCCCCCOc1ccc(-c2nc3ccc(-c4nc5ccc(N6CCN(C)CC6)cc5[nH]4)cc3[nH]2)cc1
ΔTm [1]: 0.7 °C

CN1CCN(c2ccc3nc(-c4ccc5nc(-c6ccc(OCCCCc7cn(C[C@H]8O[C@@H](O[C@@H]9[C@@H](O)[C@H](N)C[C@H](N)[C@H]9O[C@H]9O[C@H](CN)[C@@H](O)[C@H](O)[C@H]9N)[C@H](O)[C@@H]8O[C@H]8OC(CN)[C@@H](O)[C@H](O)[C@H]8N)nn7)cc6)[nH]c5c4)[nH]c3c2)CC1 (stereo not given in full)
ΔTm [9]: 22.8 °C
inhibition [3]: 20.7 to 36.2%
Activity [10]: Active
Activity [14]: Active
ΔTm [15]: 15.1 °C
Ka [16]: 8.8 ×10⁶ /M

CN1CCN(c2ccc3nc(-c4ccc5nc(-c6ccc(OCCOCCOCCOCCOCCOCCOCc7cn(C[C@H]8O[C@@H](O[C@@H]9[C@@H](O)[C@H](N)C[C@H](N)[C@H]9O[C@H]9O[C@H](CN)[C@@H](O)[C@H](O)[C@H]9N)[C@H](O)[C@@H]8O[C@H]8OC(CN)[C@@H](O)[C@H](O)[C@H]8N)nn7)cc6)[nH]c5c4)[nH]c3c2)CC1 (stereo not given in full)
ΔTm [9]: 16.4 °C
inhibition [3]: 20.7 to 36.2%
Activity [10]: Active
ΔTm [15]: 7.2 °C

C#CCCCCOc1ccc(-c2nc3ccc(-c4nc5ccc(N6CCN(C)CC6)cc5[nH]4)cc3[nH]2)cc1
ΔTm [1]: -1.2 °C

CN1CCN(c2ccc3nc(-c4ccc5nc(-c6ccc(OCCCCCCCCCCOCc7cn(C[C@H]8O[C@@H](O[C@@H]9[C@@H](O)[C@H](N)C[C@H](N)[C@H]9O[C@H]9O[C@H](CN)[C@@H](O)[C@H](O)[C@H]9N)[C@H](O)[C@@H]8O[C@H]8OC(CN)[C@@H](O)[C@H](O)[C@H]8N)nn7)cc6)[nH]c5c4)[nH]c3c2)CC1 (stereo not given in full)
ΔTm [9]: 19 °C
inhibition [3]: 20.7 to 36.2%
Activity [10]: Active
ΔTm [1]: 20.3 °C

CN1CCN(c2ccc3nc(-c4ccc5nc(-c6ccc(OCc7cn(C[C@H]8O[C@@H](O[C@@H]9[C@@H](O)[C@H](N)C[C@H](N)[C@H]9O[C@H]9O[C@H](CN)[C@@H](O)[C@H](O)[C@H]9N)[C@H](O)[C@@H]8O[C@H]8OC(CN)[C@@H](O)[C@H](O)[C@H]8N)nn7)cc6)[nH]c5c4)[nH]c3c2)CC1 (stereo not given in full)
ΔTm [9]: 23.8 °C
inhibition [3]: 20.7 to 36.2%
Activity [10]: Active
ΔTm [15]: 9.1 °C

CN1CCN(c2ccc3nc(-c4ccc5nc(-c6ccc(OCCCCCCCCOCc7cn(C[C@H]8O[C@@H](O[C@@H]9[C@@H](O)[C@H](N)C[C@H](N)[C@H]9O[C@H]9O[C@H](CN)[C@@H](O)[C@H](O)[C@H]9N)[C@H](O)[C@@H]8O[C@H]8OC(CN)[C@@H](O)[C@H](O)[C@H]8N)nn7)cc6)[nH]c5c4)[nH]c3c2)CC1 (stereo not given in full)
ΔTm [9]: 21.7 °C
inhibition [3]: 20.7 to 36.2%
Activity [10]: Active
ΔTm [1]: 21.9 °C

C#CCOCCOCCOCCOCCOCCOCCOc1ccc(-c2nc3ccc(-c4nc5ccc(N6CCN(C)CC6)cc5[nH]4)cc3[nH]2)cc1
ΔTm [1]: 0.2 °C

C#CCOCCCCCCCCCCCCOc1ccc(-c2nc3ccc(-c4nc5ccc(N6CCN(C)CC6)cc5[nH]4)cc3[nH]2)cc1
ΔTm [1]: -0.2 °C

C#CCOCCCCCCCCCCOc1ccc(-c2nc3ccc(-c4nc5ccc(N6CCN(C)CC6)cc5[nH]4)cc3[nH]2)cc1
ΔTm [1]: 0.3 °C

CN1CCN(c2ccc3nc(-c4ccc5nc(-c6ccc(OCCCCOCc7cn(C[C@H]8O[C@@H](O[C@@H]9[C@@H](O)[C@H](N)C[C@H](N)[C@H]9O[C@H]9O[C@H](CN)[C@@H](O)[C@H](O)[C@H]9N)[C@H](O)[C@@H]8O[C@H]8OC(CN)[C@@H](O)[C@H](O)[C@H]8N)nn7)cc6)[nH]c5c4)[nH]c3c2)CC1 (stereo not given in full)
ΔTm [9]: 24.6 °C
inhibition [3]: 20.7 to 36.2%
Activity [10]: Active
ΔTm [1]: 15 °C

C#CCCCCCCCCCOc1ccc(-c2nc3ccc(-c4nc5ccc(N6CCN(C)CC6)cc5[nH]4)cc3[nH]2)cc1
ΔTm [1]: -0.4 °C

NC[C@@H]1O[C@H](O[C@H]2[C@@H](O)[C@H](O[C@@H]3[C@@H](O)[C@H](N)C[C@H](N)[C@H]3O[C@H]3O[C@H](CN)[C@@H](O)[C@H](O)[C@H]3N)O[C@@H]2CO)[C@H](N)[C@@H](O)[C@@H]1O
inhibition [3]: 20.4%
Activity [5]: Active
Activity [17]: Active
ΔTm [1]: 10.8 °C
ΔTm [18]: 10.5 °C

C#CCOc1ccc(-c2nc3ccc(-c4nc5ccc(N6CCN(C)CC6)cc5[nH]4)cc3[nH]2)cc1
ΔTm [1]: 0 °C

CN1CCN(c2ccc3nc(-c4ccc5nc(-c6ccc(OCCCCCCCCc7cn(C[C@H]8O[C@@H](O[C@@H]9[C@@H](O)[C@H](N)C[C@H](N)[C@H]9O[C@H]9O[C@H](CN)[C@@H](O)[C@H](O)[C@H]9N)[C@H](O)[C@@H]8O[C@H]8OC(CN)[C@@H](O)[C@H](O)[C@H]8N)nn7)cc6)[nH]c5c4)[nH]c3c2)CC1 (stereo not given in full)
ΔTm [9]: 13.2 °C
inhibition [3]: 20.7 to 36.2%
Activity [10]: Active
ΔTm [15]: 16.2 °C
